Published values gathered from unrelated publications.
MAPK14: Mitogen-activated protein kinase 14 (MAPK14, Homo sapiens, UniProt Q16539)
MAPK14 T106M: Mitogen-activated protein kinase 14 (MAPK14, Homo sapiens, UniProt Q16539, T106M)

SMILES	target	effect on	action	technique	concentration	endpoint	result
Cc1ccc(NC(=O)c2ccc(C)c(C(F)(F)F)c2)cc1C#Cc1nn(C2CCC(O)CC2)c2ncnc(N)c12 (centres unmarked)	MAPK14	cell-free assay	–	–	10 µM	remaining signal	3%
Cc1cc(NC(=O)c2cccc3cc(-c4cccc5[nH]nc(N)c45)ccc23)ccc1F	MAPK14 T106M	enzyme activity	inhibitor	–	0.1 µM	activity vs control	96%
CN(C)C1CCN(CC#Cc2nn(C3CCCC3)c3nc(NCc4ccccc4)ncc23)C1 (centres unmarked)	MAPK14	enzyme activity	inhibitor	FRET	0.1 µM	inhibition	8%
O=C1NC(=O)c2cc(Nc3ccc(F)cc3)c(Nc3ccc(F)cc3)cc21	MAPK14	cell-free assay	–	–	0.5 µM	remaining signal	88.3%
CC(C)(O)[C@H]1CC[C@H](Nc2ccc3ncc(-c4cccc(C(F)(F)F)c4)n3n2)CC1	MAPK14	enzyme activity	inhibitor	–	1 µM	remaining activity	86.4%
CC(C)c1ccc(NC(=O)c2cccs2)c(-c2nc3ccccc3[nH]c2=O)c1	MAPK14	enzyme activity	inhibitor	–	1 µM	activity vs control	102%
COc1cc(/C=C/C(=O)CC(=O)/C=C/c2ccc(O)c(OC)c2)ccc1O	MAPK14	enzyme activity	inhibitor	–	1 µM	activity vs control	104%
N#CC1(c2ccccn2)CCN(Cc2cc(C(=O)N3CCCC3)c(=O)n3ccccc23)CC1	MAPK14	cell-free assay	–	competition with immobilised ligand	1 µM	remaining binding	86%
Cc1ccc(Nc2nccc(N(C)c3ccc4c(C)n(C)nc4c3)n2)cc1S(N)(=O)=O	MAPK14	enzyme activity	inhibitor	–	10 µM	inhibition	62%
Nc1nc(Nc2ccccc2)sc1C(=O)c1c(F)cccc1F	MAPK14	enzyme activity	inhibitor	–	10 µM	remaining activity	8%
Cc1noc([C@H]2C[C@@H](c3ccc(C(F)(F)F)cc3)CN(C(=O)N3CCS(=O)(=O)C3)C2)n1	MAPK14	cell-free assay	–	competition with immobilised ligand	1 µM	remaining binding	79%
O=C(Nc1cnn(-c2csc(C(=O)NC3COC3)c2)c1)Nc1c(F)cccc1Cl	MAPK14	enzyme activity	inhibitor	–	5 µM	remaining activity	105%
COc1cc(-c2cn(C3CCc4c(F)cccc4N(CC(F)(F)F)C3=O)nn2)ccc1-n1cnc(C)c1 (centres unmarked)	MAPK14	cell-free assay	–	competition with immobilised ligand	1 µM	remaining binding	100%
N#Cc1c(NC(=O)c2cccc3ccccc23)sc2c1CCCC2	MAPK14	cell-free assay	–	–	0.5 µM	remaining signal	98.1%
Cc1cc(-n2nc(Cc3cc(F)cc(C(F)(F)F)c3)nc2C)ccc1C(N)=O	MAPK14	cell-free assay	–	competition with immobilised ligand	1 µM	remaining binding	95%
CNC(=O)c1cc(Oc2ccc(NC(=O)Nc3ccc(Cl)c(C(F)(F)F)c3)cc2)ccn1	MAPK14 T106M	enzyme activity	inhibitor	–	0.3 µM	inhibition	59%
Cc1nc(Cc2cccc(C(F)(F)F)c2)sc1-c1ccc(C(N)=O)nc1	MAPK14	cell-free assay	–	competition with immobilised ligand	1 µM	remaining binding	100%
COc1cc(Nc2cnc(C#N)c(O[C@H](C)CN(C)C)n2)ncc1-c1cnn(C)c1	MAPK14	enzyme activity	inhibitor	radiometric	1 µM	remaining activity	102%
CCN(CC)CCNC(=O)c1c(C)[nH]c(/C=C2\C(=O)Nc3ccc(F)cc32)c1C	MAPK14	enzyme activity	inhibitor	–	0.3 µM	inhibition	-11%
Cc1cc(NC(=O)c2cccc(S(F)(F)(F)(F)F)c2)cc(-n2ccn3nc(-c4cccnc4)cc23)c1	MAPK14	cell-free assay	–	competition with immobilised ligand	1 µM	remaining binding	100%
